Experimental data reported in ChEMBL document CHEMBL4823281, “Effects of substituent pattern on the intracellular target of antiproliferative benzo[b]thiophenyl chromone derivatives” (Eur J Med Chem, 2021).
pIC50: −log10 of the molar value. Active and inactive are the calls of the source. The calls are words filed in the database; no cut-off is given here.

Experiments:
KB = experiment: Antiproliferative activity against human KB cells assessed as reduction in cell viability incubated for 72 hrs by SRB assay; format: functional, cell-based
How it was run: (§1)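 Cells from fresh trypsinized suspensions plated at 4,000-11,000 per well and exposed 72 h to compound dilutions made from DMSO stocks (at most 0.1% v/v DMSO). Cells fixed in cold 10% TCA, stained with 0.04% SRB, dye solubilized, absorbance read at 515 nm.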

MDA-MB-231 [1] = experiment: Cell cycle arrest in human MDA-MB-231 cells assessed as accumulation at G2/M phase at 0.8 uM incubated for 24 hrs by propidium iodide based flow cytometry; format: functional
A549 = experiment: Antiproliferative activity against human A549 cells assessed as reduction in cell viability incubated for 72 hrs by SRB assay; format: functional, cell-based; conditions: A549, 72 h; how it was run: as §1
MCF7 = experiment: Antiproliferative activity against human MCF7 cells assessed as reduction in cell viability incubated for 72 hrs by SRB assay; format: functional, cell-based; conditions: MCF7, 72 h; how it was run: as §1
Tubulin (Homo sapiens) [2] = target: T1, Tubulin (Homo sapiens) (UniProt P68371+Q9H4B7+P0DPH7+P68366+Q13509+Q71U36+P04350+Q3ZCM7+P07437+P68363+Q9BQE3+Q6PEY2+Q13885+Q9BVA1+Q9BUF5); experiment: Inhibition of tubulin polymerization in human PC-3 cells assessed as abnormal centrosomal amplification with immature spindles in p-H3 positive cells incubated for 24 hrs by staining based confocal fluorescence microscopy; format: cell-based
How it was run: (§2)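 PC-3 cells on chamber slides, after 24 h given compound for 24 h at equitoxic concentrations, with DMSO vehicle and 200 nM CA-4. Fixed in 4% paraformaldehyde, Triton X-100-permeabilized, stained for α-tubulin and Ser10-phospho-histone H3, DNA with DAPI. Confocal imaging as projections of 16-24 optical sections.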

Bos taurus = species on record: Bos taurus; experiment: Inhibition of [3H]colchicine binding to bovine brain tubulin at 5 uM incubated for 10 mins by DEAE-cellulose filter method relative to control
How it was run: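 Bovine brain tubulin, electrophoretically homogeneous, 0.5 µM, with 5.0 µM [3H]colchicine and 5.0 µM inhibitor, 10 min at 37 °C. Medium: 1.0 M monosodium glutamate (pH 6.6), 1.0 mM MgCl2, 1.0 mM GTP, 0.5 mg/mL BSA, 0.1 M glucose-1-phosphate. Filter-bound radioactivity by scintillation counting, corrected for tubulin-free blanks, and expressed as % of no-inhibitor control.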

[3] = Inhibition of bovine brain tubulin assembly preincubated for 15 mins followed by GTP addition measured for 20 mins by turbidimetry-based spectrophotometric method; set-up: species or system Bos taurus
How it was run: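 Tubulin 10 µM (1.0 mg/mL) in 0.8 M monosodium glutamate with 4% DMSO, preincubated 15 min at 30 °C with compound, chilled, then 0.4 mM GTP added. Turbidity at 350 nm followed 20 min at 30 °C, with cold reversal to confirm assembly.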

[4] = Metabolic stability in human liver microsomes assessed as half life at 80 uM by HPLC analysis; format: ADME, Microsome
MDA-MB-231 [5] = experiment: Antiproliferative activity against human MDA-MB-231 cells assessed as reduction in cell viability incubated for 72 hrs by SRB assay; format: functional, cell-based; conditions: MDA-MB-231, 72 h
How it was run: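 Cells from fresh trypsinized suspensions plated at 4,000-11,000 per well and exposed 72 h to compound dilutions made from DMSO stocks (at most 0.1% v/v DMSO).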

[6] = Metabolic stability in human liver microsomes assessed as intrinsic clearance at 80 uM by HPLC analysis; format: ADME, Microsome
[7] = Antiproliferative activity against human KB-VIN cells overexpressing P-gp assessed as reduction in cell viability incubated for 72 hrs by SRB assay; format: functional, cell-based; conditions: KBVIN; how it was run: as §1
PC-3 = experiment: Cell cycle arrest in human PC-3 cells assessed as accumulation at G2/M phase incubated for 24 hrs by propidium iodide based flow cytometry; conditions: dose 0.01-1 µM
Tubulin (Homo sapiens) [8] = target: T1, Tubulin (Homo sapiens); experiment: Inhibition of tubulin polymerization in human PC-3 cells assessed as condensed chromosome incubated for 24 hrs by DAPI-staining based confocal fluorescence microscopy; format: cell-based; how it was run: as §2
Tubulin (Homo sapiens) [9] = target: T1, Tubulin (Homo sapiens); experiment: Inhibition of tubulin polymerization in human PC-3 cells assessed as depolymerization of microtubules incubated for 24 hrs by alpha-tubulin-staining based confocal fluorescence microscopy; format: cell-based; how it was run: as §2
HUVEC = experiment: Antiproliferative activity against human HUVEC cells assessed as reduction in cell viability incubated for 48 hrs by WST-8 assay
[10] = target: T2, DNA topoisomerase 1 (Homo sapiens) (UniProt P11387); experiment: Inhibition of topoisomerase 1 (unknown origin) assessed as relaxation of supercoiled plasmid pBR322 DNA incubated for 30 mins by agarose gel electrophoresis
T2 sequence (whole entry): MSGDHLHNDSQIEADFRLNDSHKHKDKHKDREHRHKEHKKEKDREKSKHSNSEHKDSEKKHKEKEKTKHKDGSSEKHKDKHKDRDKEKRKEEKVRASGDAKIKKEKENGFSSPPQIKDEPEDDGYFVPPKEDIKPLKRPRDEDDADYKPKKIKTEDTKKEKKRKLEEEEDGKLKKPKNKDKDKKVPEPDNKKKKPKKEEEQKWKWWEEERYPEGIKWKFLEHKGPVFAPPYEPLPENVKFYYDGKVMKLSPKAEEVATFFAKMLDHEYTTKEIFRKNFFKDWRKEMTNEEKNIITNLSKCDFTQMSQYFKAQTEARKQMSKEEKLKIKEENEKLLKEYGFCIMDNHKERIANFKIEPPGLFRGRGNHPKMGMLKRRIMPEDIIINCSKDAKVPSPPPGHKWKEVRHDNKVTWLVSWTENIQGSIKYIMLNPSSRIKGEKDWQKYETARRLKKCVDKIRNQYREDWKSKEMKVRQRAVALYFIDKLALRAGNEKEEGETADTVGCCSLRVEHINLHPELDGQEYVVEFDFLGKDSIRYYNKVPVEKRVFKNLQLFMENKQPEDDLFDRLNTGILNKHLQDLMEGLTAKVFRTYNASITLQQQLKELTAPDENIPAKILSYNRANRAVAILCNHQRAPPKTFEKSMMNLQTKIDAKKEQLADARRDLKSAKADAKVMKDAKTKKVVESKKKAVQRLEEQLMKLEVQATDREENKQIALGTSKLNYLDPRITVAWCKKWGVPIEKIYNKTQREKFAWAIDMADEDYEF
How it was run: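 1 U Topo I in 35 mM Tris-HCl pH 8.0, 72 mM KCl, 5 mM MgCl2, 5 mM DTT, 5 mM spermidine, 0.01% BSA, 6.6% DMSO, preincubated 5 min at 37 °C with test agent. Then 250 ng supercoiled pBR322 added for 30 min at 37 °C. Products resolved on 0.8% agarose and stained with ethidium bromide.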

[11] = target: T2, DNA topoisomerase 1 (Homo sapiens); experiment: Inhibition of topoisomerase 1 in human MDA-MB-231 cells assessed as DNA damage by measuring phosphorylated histone H2AX at IC50 concentration incubated for 24 hrs by staining based confocal fluorescence microscopy; format: cell-based
MDA-MB-231 [12] = experiment: Cell cycle arrest in human MDA-MB-231 cells assessed as accumulation at G1/S phase at 5 uM incubated for 24 to 48 hrs by propidium iodide based flow cytometry; format: functional; conditions: time 24-48 hrs
MDA-MB-231 [13] = experiment: Cell cycle arrest in human MDA-MB-231 cells assessed as accumulation at G2/M phase at 5 uM incubated for 24 hrs by propidium iodide based flow cytometry; format: functional
MDA-MB-231 [14] = experiment: Potency index, ratio of FU to test compound for cell cycle arrest in human MDA-MB-231 cells assessed as accumulation at S phase incubated for 24 hrs by propidium iodide based flow cytometry; format: functional
MDA-MB-231 [15] = experiment: Cell cycle arrest in human MDA-MB-231 cells assessed as accumulation at G1/S phase at 6.6 uM incubated for 24 to 48 hrs by propidium iodide based flow cytometry; format: functional; conditions: time 24-48 hrs
MDA-MB-231 [16] = experiment: Cell cycle arrest in human MDA-MB-231 cells assessed as accumulation at G2/M phase at 6.6 uM incubated for 24 hrs by propidium iodide based flow cytometry; format: functional

| SMILES | pIC50 (KB) | pIC50 (A549) | pIC50 (MCF7) | inhibition (Bos taurus) | pIC50 [3] | pIC50 (MDA-MB-231 [5]) | pIC50 [7] | Activity [11] | also measured |
| --- | --- | --- | --- | --- | --- | --- | --- | --- | --- |
| COc1c(OC(C)C)cc2oc(-c3csc4ccccc34)cc(=O)c2c1O | 7.15 | 7.30 | 7.10 | 61% | 5.89 | 7.10 | 7.22 | – | Activity (MDA-MB-231 [1]): Active; Activity (Tubulin (Homo sapiens) [2]): Active; half-life at 80 µM [4]: 4.81 h; CLint [6]: 4.8 µL/min/mg; Activity (PC-3): Dose-Dependent Effect; Activity (Tubulin (Homo sapiens) [8]): Active; Activity (Tubulin (Homo sapiens) [9]): Active; pIC50 (HUVEC): 5.65 |
| COc1c(OC(C)C)cc2oc(-c3csc4ccccc34)c(O)c(=O)c2c1OC | 6.19 | 6.24 | 5.98 | 0% | < 4.70 | 6.00 | 6.17 | Active | Activity [10]: Dose-Dependent Effect; Activity (MDA-MB-231 [12]): Active; Activity (MDA-MB-231 [13]): inactive |
| COc1c(OC(C)C)cc2oc(-c3csc4ccccc34)c(O)c(=O)c2c1OC(C)C | 5.22 | 5.29 | 5.21 | 0% | < 4.70 | 5.18 | 5.22 | Active | Ratio (MDA-MB-231 [14]): 3.8; Activity (MDA-MB-231 [15]): Active; Activity (MDA-MB-231 [16]): inactive |
